Experimental data as given in ChEMBL document CHEMBL2062476, “One pot efficient diversity oriented synthesis of polyfunctional styryl thiazolopyrimidines and their bio-evaluation as antimalarial and anti-HIV agents” (Eur J Med Chem, 2012).
Values after ≈ are worked out from the molar mass of the structure shown.

How the values were obtained:
Plasmodium falciparum [1] = test: Antimalarial activity against chloroquine sensitive Plasmodium falciparum 3D7 infected in RBCs incubated for 72 hrs by SYBRgreen dye based fluorometric assay; type: functional, organism-based; details: 3D7, 72 h
Procedure, shortened: (§1)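 Parasites kept in RPMI-1640 (HEPES) with 0.5% AlbuMaxII, 0.2% glucose, 0.2% NaHCO3, 15 µM hypoxanthine, 37 °C, 5% CO2. Compounds in DMSO (10mg/mL stock), two-fold serial dilutions. Infected erythrocytes added at 4% haematocrit, 1% parasitaemia, incubated 72 h. Lysis buffer with SYBR green added for 4 h in the dark at room temp. Fluorescence read at ex 485/em 535 nm. IC50 taken from parasite DNA content relative to controls.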

Plasmodium falciparum [2] = test: Antimalarial activity against chloroquine resistant Plasmodium falciparum K1 infected in RBCs incubated for 72 hrs by SYBRgreen dye based fluorometric assay; type: functional, organism-based; details: K1, 72 h; procedure, shortened: as §1
[3] = Cytotoxicity against african green monkey Vero C1008 cells incubated for 72 hrs by resazurin dye based fluorometric assay; type: cell-based; details: chlorocebus sabaeus
Procedure, shortened: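 Vero (C1008) cells grown in MEM with 15% FBS, 37 °C, 5% CO2; trypsinized, seeded at 1 × 10^5 cells/mL and left to adhere overnight. Serial compound dilutions added for 72 h. Resazurin added, fluorescence read after 4 h; CC50 derived from viability.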

[4] = Selectivity index, ratio of CC50 for african green monkey Vero C1008 cells to IC50 for chloroquine sensitive Plasmodium falciparum 3D7; type: functional
Procedure, shortened: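 SI = CC50 in Vero cells (resazurin, 72 h) divided by IC50 against P. falciparum 3D7. The IC50 came from a SYBR green assay: cultures in RPMI-1640 with 0.5% AlbuMaxII and 15 µM hypoxanthine, 4% haematocrit, 1% parasitaemia, two-fold dilutions, 72 h at 37 °C. Lysis with SYBR green for 4 h, read at ex 485/em 535 nm.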

[5] = Selectivity index, ratio of CC50 for african green monkey Vero C1008 cells to IC50 for chloroquine resistant Plasmodium falciparum K1; type: functional
Procedure, shortened: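 Vero C1008 cells grown in MEM with 15% FBS. Seeded at 1 × 10^5 cells/mL, left to adhere overnight, then exposed to serial compound dilutions for 72 h. Viability read by resazurin fluorescence after 4 h and CC50 derived. SI = CC50 / IC50 against K1, with IC50 from the 72 h SYBR green parasite assay.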

[6] = test system: Human immunodeficiency virus; test: Inhibition of HIV reverse transcriptase activity at 10 ug/ml incubated at 37 degC for 1 hr by ELISA RT assay
Procedure, shortened: (§2)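 Colorimetric ELISA kit: template/primer with dNTPs (digoxigenin- and biotin-labelled dUTP) plus HIV-1 RT in lysis buffer, 60 µl total, 37 °C for 1 h; no-RT lysis buffer as negative control. Product captured on streptavidin plate 1 h at 37 °C, anti-DIG-POD (200 mU/mL) 1 h, ABTS substrate; OD 405 nm (reference 490 nm).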

[7] = test system: Human immunodeficiency virus; test: Inhibition of HIV reverse transcriptase activity at 100 ug/ml incubated at 37 degC for 1 hr by ELISA RT assay; procedure, shortened: as §2

Row | Compound | IC50 (Plasmodium falciparum [1]) [µg/mL] | IC50 (Plasmodium falciparum [2]) [µg/mL] | CC50 at 72 h [3] [µg/mL] | Ratio CC50/IC50 [4] | Ratio CC50/IC50 [5] | inhibition [6] [%] | inhibition [7] [%]
1 | CC1=CSC2=NC(/C=C/c3ccccc3)=C(C(=O)/C=C/c3ccccc3)C(c3ccc(Cl)cc3)N12 (centres undefined) | 0.5 (≈ 1.01 µM) | 0.27 (≈ 0.545 µM) | 320 (≈ 646 µM) | 639.3 | 1183.89 | 23.6 | 30.6
2 | COc1ccc(C2C(C(=O)/C=C/c3ccc(Cl)cc3)=C(/C=C/c3ccc(Cl)cc3)N=C3SC=C(C)N32)cc1 (centres undefined) | 5.3 (≈ 9.47 µM) | 1.49 (≈ 2.66 µM) | 273 (≈ 487 µM) | 51.42 | 182.89 | 31.2 | 50.9
3 | CC1=CSC2=NC(/C=C/c3ccccc3)=C(C(=O)/C=C/c3ccccc3)C(c3ccccc3)N12 (centres undefined) | 0.57 (≈ 1.24 µM) | 0.79 (≈ 1.72 µM) | 195 (≈ 424 µM) | 342.93 | 247.43 | 42.3 | 49.6
4 | COc1ccc(C2C(C(=O)/C=C/c3cccs3)=C(/C=C/c3cccs3)N=C3SC=C(C)N32)cc1 (centres undefined) | 5.17 (≈ 10.3 µM) | 2.03 (≈ 4.04 µM) | 235 (≈ 468 µM) | 45.48 | 115.83 | 47.7 | 54.4
5 | CC1=CSC2=NC(/C=C/c3cccc(Cl)c3)=C(C(=O)/C=C/c3cccc(Cl)c3)C(c3ccc(Cl)cc3)N12 (centres undefined) | 2.25 (≈ 3.99 µM) | < 0.76 | 317 (≈ 563 µM) | 141.02 | >417.5 | 13.2 | 16.6
6 | CC1=CSC2=NC(/C=C/c3ccccc3Cl)=C(C(=O)/C=C/c3ccccc3Cl)C(c3ccccc3)N12 (centres undefined) | 0.56 (≈ 1.06 µM) | 0.36 (≈ 0.68 µM) | 206 (≈ 389 µM) | 367.88 | 572.25 | 38.9 | 73.4
7 | CC1=CSC2=NC(/C=C/c3ccc(Cl)cc3)=C(C(=O)/C=C/c3ccc(Cl)cc3)C(c3ccccc3)N12 (centres undefined) | 5.15 (≈ 9.73 µM) | 2.71 (≈ 5.12 µM) | 252 (≈ 477 µM) | 49.03 | 93.17 | 42.6 | 53.4
8 | CC1=CSC2=NC(/C=C/c3ccc(F)cc3)=C(C(=O)/C=C/c3ccc(F)cc3)C(c3ccccc3)N12 (centres undefined) | 2.68 (≈ 5.4 µM) | 1.59 (≈ 3.2 µM) | 306 (≈ 616 µM) | 114.22 | 192.53 | 30 | 59.2
9 | COc1cc(/C=C/C(=O)C2=C(/C=C/c3cc(OC)c(OC)c(OC)c3)N=C3SC=C(C)N3C2c2ccccc2)cc(OC)c1OC (centres undefined) | 0.5 (≈ 0.78 µM) | < 0.3 | 260 (≈ 407 µM) | 520.94 | >868.23 | 5.69 | 66.9
10 | CC1=CSC2=NC(/C=C/c3ccc(OCc4ccccc4)cc3)=C(C(=O)/C=C/c3ccc(OCc4ccccc4)cc3)C(c3ccccc3)N12 (centres undefined) | 24.5 (≈ 36.4 µM) | 4.3 (≈ 6.39 µM) | > 500 | >20.39 | >116.28 | 47.7 | 56.3
11 | CC1=CSC2=NC(/C=C/c3ccc(Br)cc3)=C(C(=O)/C=C/c3ccc(Br)cc3)C(c3ccccc3)N12 (centres undefined) | 5.38 (≈ 8.7 µM) | 2.5 (≈ 4.04 µM) | 282 (≈ 457 µM) | 52.48 | 112.93 | 39.8 | 55.4
12 | CC1=CSC2=NC(/C=C/c3ccccc3Cl)=C(C(=O)/C=C/c3ccccc3Cl)C(c3ccc(Cl)cc3)N12 (centres undefined) | 5.9 (≈ 10.5 µM) | 2.79 (≈ 4.95 µM) | 430 (≈ 762 µM) | 72.84 | 154.03 | 18 | 26.1
